Published values collected from several papers.
Compare with care: the assays were run in different laboratories.

Structure (SMILES) | target or system | assay | system | setting | endpoint | value
CC(=O)N1N=C(c2ccc(NS(=O)(=O)c3ccc4oc(=O)ccc4c3)cc2)CC1c1ccc(Br)cc1 (stereo not shown) | Toxoplasma gondii | parasite growth, fluorescence | HS27 | 96 h, intracellular | IC50 | < 3.91 µg/mL
COc1cccc(/C=N/N2C(=O)c3ccccc3NC2c2cccc(OC)c2O)c1O (stereo not shown) | Mycolicibacterium smegmatis | microbial growth, broth dilution | ATCC700084 | 72 h | MIC | > 256 µg/mL
Cc1cc(/C=C/C#N)cc(C)c1Nc1ccnc(Nc2ccc(C#N)cc2)n1 | SUNE1 | cell growth or viability, MTT | – | 48 h | IC50 | 19.1 µM
C[C@@H]1[C@H](O)[C@@H](C)/C=C/C=C/C=C/C=C/C=C/C=C/C=C/[C@H](O[C@@H]2O[C@H](C)[C@@H](O)[C@H](N)[C@@H]2O)C[C@@H]2O[C@](O)(C[C@@H](O)C[C@@H](O)[C@H](O)CC[C@@H](O)C[C@@H](O)CC(=O)O[C@H]1C)C[C@H](O)[C@H]2C(=O)O | Candida tropicalis | microbial growth, broth dilution | ATCC13803 | 24 h | MIC | 4 µg/mL
C=CC(=O)NC1CCN(c2ncc3ncnc(Nc4ccc(Oc5ccc6c(c5)ncn6C)c(C)c4)c3n2)CC1 | Panc1005 | cell growth or viability | – | – | EC50 | 0.0396 µM
NNC(=O)c1ccncc1 | Mycolicibacterium smegmatis | microbial growth, broth dilution | ATCC700084 | – | MIC | 117 µM
COC1=CC(=O)c2ccccc2C1=O | Candida tropicalis | microbial growth, broth dilution | ATCC13803 | 24 h | MIC | 12.5 µg/mL
Cc1c(C(=O)O)ccc2c3n(nc12)[C@@H]1[C@H](C3)N(CC2CC2)[C@@]2(C(=O)Nc3cc(Cl)ccc32)[C@H]1c1cccc(Cl)c1F | UACC-812 | cell growth or viability | – | – | GI50 | 0.00119 µM
COc1cc(Cc2cnc(N)nc2N)cc(OC)c1OC | Toxoplasma gondii | parasite growth, fluorescence | HS27 | 96 h, intracellular | IC50 | 11.8 µg/mL
COc1cc2nc(N3CCN(C(=O)C4COc5ccccc5O4)CC3)nc(N)c2cc1OC (stereo not shown) | SUNE1 | cell growth or viability, MTT | – | 48 h | IC50 | 8.89 µM
